In brackets after ≈: the same amount, converted by molar mass. Activity calls are given as the source filed them. The calls are words filed in the database; no cut-off is given here.
Assays:
[1] = target: T1, Corticotropin-releasing factor receptor 1 (Rattus norvegicus, UniProt P35353); assay: (§1) Displacement of [125I]oCRF from rat CRF1 after 2 hrs by Betaplate scintillation counter
T1 sequence (P35353 whole entry): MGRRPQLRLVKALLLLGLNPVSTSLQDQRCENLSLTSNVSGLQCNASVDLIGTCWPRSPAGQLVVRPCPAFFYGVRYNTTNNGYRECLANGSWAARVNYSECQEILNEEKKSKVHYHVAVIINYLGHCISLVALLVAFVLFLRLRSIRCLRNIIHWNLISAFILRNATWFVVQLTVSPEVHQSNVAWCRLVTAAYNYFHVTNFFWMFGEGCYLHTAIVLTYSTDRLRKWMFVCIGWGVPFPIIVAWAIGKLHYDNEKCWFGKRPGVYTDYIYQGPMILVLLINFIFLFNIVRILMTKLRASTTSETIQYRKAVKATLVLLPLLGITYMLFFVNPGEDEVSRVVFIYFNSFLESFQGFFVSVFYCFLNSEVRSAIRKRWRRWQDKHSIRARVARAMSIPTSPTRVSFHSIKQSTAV

Rattus norvegicus [2] = assay: Ex vivo displacement of [125I]oCRF from CRF1 receptor in Sprague-Dawley rat brain cortex at 3.2 mg/kg, po after 2 hrs by Betaplate scintillation counter; type: functional
Method in brief: (§2)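 Male Sprague–Dawley rats (200–300 g) dosed orally 3.2 mg/kg; killed usually 1 h later, brain and pituitary frozen. Tissue at 25 mg wet wt/mL in PIPES pH 7.0 buffer with MgCl2, EGTA, bacitracin, aprotinin, incubated with 40 pM 125I-oCRF 2 h at room temperature; nonspecific with 1 µM rat/human CRF. Pellets centrifuged, rinsed, filtered, scintillation counted.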

Rattus norvegicus [3] = assay: Ex vivo displacement of [125I]oCRF from CRF1 receptor in Sprague-Dawley rat pituitary at 3.2 mg/kg, po after 2 hrs by Betaplate scintillation counter; type: functional; method in brief: as §2
[4] = Fraction unbound ligand in human serum; type: ADME, cell-free
[5] = target: T2, Corticotropin-releasing factor receptor 1 (Rattus norvegicus) (UniProt P35353); assay: as §1
T2 sequence (whole entry): T1 sequence (P35353 whole entry)

[6] = Metabolic stability in human liver microsomes assessed as half life; type: ADME, Microsome
[7] = Dissociation constant, pKa of the compound; type: physicochemical
[8] = Clearance in Beagle dog at 1.0 mg/kg, iv; type: ADME, organism-based, Canis lupus familiaris; design: dose 1 mg/kg, route intravenous; settings: in vivo
Method in brief: (§3)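 Four beagles (2 male, 2 female, 8–15 kg), 1.0 mg/kg into cephalic vein; fasted ~21 h predose, fed ~3.5 h postdose. Serum sampled from jugular at 0.083–24 h, assayed by GC-MS (LLOQ 1.0 ng/mL). Noncompartmental: linear trapezoid AUC/AUMC, kel from log-linear terminal slope, t1/2 = 0.693/kel, CL = dose/AUC, VDss = CL·AUMC/AUC, VDγ = CL/kel.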

[9] = Volume of distribution at steady state in Beagle dog at 1.0 mg/kg, iv; type: ADME, organism-based, Canis lupus familiaris; design: dose 1 mg/kg, route intravenous; settings: in vivo, read-out: Vdss; method in brief: as §3
[10] = Volume of distribution at terminal elimination phase in Beagle dog at 1.0 mg/kg, iv; type: ADME, organism-based, Canis lupus familiaris; design: dose 1 mg/kg, route intravenous; settings: in vivo; method in brief: as §3
[11] = Half life at terminal elimination phase in Beagle dog at 1.0 mg/kg, iv; type: ADME, organism-based, Canis lupus familiaris; design: dose 1 mg/kg, route intravenous; settings: in vivo; method in brief: as §3
[12] = Cmax in fasted Beagle dog at 5.0 mg/kg, po; type: ADME, organism-based, Canis lupus familiaris; design: dose 5 mg/kg, route oral; settings: in vivo
Method in brief: (§4)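 Fasted beagles (fasted ~21 h, food ~3.5 h postdose) gavaged with drug suspended in 0.1% methyl cellulose pH 2. Jugular serum taken 0.25–24 h, GC-MS quantitation (LLOQ 1.0 ng/mL). Cmax and Tmax from observed profiles; F = (dose i.v.·AUC p.o.)/(dose p.o.·AUC i.v.), AUC by linear trapezoid with log-linear extrapolation.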

[13] = Tmax in fasted Beagle dog at 5.0 mg/kg, po; type: ADME, organism-based, Canis lupus familiaris; design: dose 5 mg/kg, route oral; settings: in vivo; method in brief: as §4
[14] = Oral bioavailability in fasted Beagle dog at 5.0 mg/kg; type: ADME, organism-based, Canis lupus familiaris; settings: in vivo; method in brief: as §4
[15] = Cmax in fed Beagle dog at 5.0 mg/kg, po; type: ADME, organism-based, Canis lupus familiaris; design: dose 5 mg/kg, route oral; settings: in vivo
Method in brief: (§5)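 Beagles fed one can of wet dog food 1 h before gavage of drug suspended in 0.1% methyl cellulose pH 2. Serum from jugular venipuncture at 0.25–24 h postdose, GC-MS analysis (LLOQ 1.0 ng/mL). Bioavailability = dose-normalized oral AUC(0–∞) over i.v. AUC(0–∞).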

[16] = Tmax in fed Beagle dog at 5.0 mg/kg, po; type: ADME, organism-based, Canis lupus familiaris; design: dose 5 mg/kg, route oral; settings: in vivo; method in brief: as §5
[17] = Oral bioavailability in fed Beagle dog at 5.0 mg/kg; type: ADME, organism-based, Canis lupus familiaris; settings: in vivo; method in brief: as §5
[18] = Intrinsic clearance in human liver microsomes; type: ADME, Microsome
[19] = Solubility at pH 7; type: physicochemical; settings: buffer
[20] = Solubility at pH 2; type: physicochemical; settings: buffer
[21] = target: T3, Corticotropin-releasing factor receptor 1 (Homo sapiens, UniProt P34998); assay: Antagonist activity at human CRF1 receptor assessed as oCRF-stimulated adenylate cyclase activity after 15 mins by liquid scintillation counting; type: functional; settings: read-out: Ki app
T3 sequence (P34998 whole entry): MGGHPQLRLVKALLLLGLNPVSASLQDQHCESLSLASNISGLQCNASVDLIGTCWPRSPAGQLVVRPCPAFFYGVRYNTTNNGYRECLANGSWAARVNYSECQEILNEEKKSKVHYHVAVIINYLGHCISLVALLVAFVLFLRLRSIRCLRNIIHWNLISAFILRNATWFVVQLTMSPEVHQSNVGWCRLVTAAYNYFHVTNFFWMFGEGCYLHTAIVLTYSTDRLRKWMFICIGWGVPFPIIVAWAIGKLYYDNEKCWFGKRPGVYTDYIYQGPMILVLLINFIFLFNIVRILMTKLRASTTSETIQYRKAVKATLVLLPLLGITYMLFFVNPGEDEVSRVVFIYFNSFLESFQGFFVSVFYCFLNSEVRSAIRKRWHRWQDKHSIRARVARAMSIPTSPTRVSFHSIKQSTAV

[22] = target: T4, Corticotropin-releasing factor receptor 2 (Homo sapiens, UniProt Q13324); assay: Binding affinity for human CRF2 receptor; settings: read-out: Ki app
T4 sequence (Q13324 whole entry): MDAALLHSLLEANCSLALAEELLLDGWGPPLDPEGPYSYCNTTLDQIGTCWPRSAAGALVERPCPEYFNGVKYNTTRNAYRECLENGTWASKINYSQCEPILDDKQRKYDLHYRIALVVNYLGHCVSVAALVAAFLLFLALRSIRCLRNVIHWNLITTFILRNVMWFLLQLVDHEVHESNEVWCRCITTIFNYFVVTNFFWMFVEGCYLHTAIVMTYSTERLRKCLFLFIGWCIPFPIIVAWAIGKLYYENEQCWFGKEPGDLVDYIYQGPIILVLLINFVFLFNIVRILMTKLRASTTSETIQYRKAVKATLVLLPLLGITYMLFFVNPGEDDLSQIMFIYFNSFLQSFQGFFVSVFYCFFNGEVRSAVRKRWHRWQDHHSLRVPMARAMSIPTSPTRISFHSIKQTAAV

Rattus norvegicus [23] = species on record: Rattus norvegicus; assay: Inhibition of CRF-induced […] of HPA axis in Sprague-Dawley rat assessed as increase in ACTH levels by radioimmunoassay; type: functional; settings: read-out: MED
Method in brief: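 Oral pretreatment in rats, N = 10 per group, then i.v. CRF 4 µg/kg; plasma ACTH measured. Minimum effective dose versus CRF alone by one-way ANOVA with Dunnett's post hoc test, p < 0.05.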

Rattus norvegicus [24] = assay: Inhibition of CRF-induced exitation of locus coerulus neurons in iv dosed Sprague-Dawley rat; type: functional; settings: read-out: ID50 (the source's name)
Rattus norvegicus [25] = assay: Inhibition of CRF-induced startle response in Sprague-Dawley rat at 17.8 mg/kg, po; type: functional, organism-based; design: dose 17.8 mg/kg
Method in brief: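 CRF 1 µg given icv to rats to enhance acoustic startle; compound dosed p.o. beforehand, with baseline startle also recorded.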

Rattus norvegicus [26] = assay: Inhibition of fear-potentiated startle response in Sprague-Dawley rat at 0.32 to 3.2 mg/kg, po; type: functional; design: scale not given: the % may be the effect or the level left; settings: dose mg/kg 0.32-3.2
Rattus norvegicus [27] = assay: Inhibition of fear-potentiated startle response in Sprague-Dawley rat at 10 mg/kg, po; type: functional, organism-based; design: dose 10 mg/kg
[28] = Cmax in fasted Beagle dog at 1.0 mg/kg, po; type: ADME, organism-based, Canis lupus familiaris; design: dose 1 mg/kg, route oral; settings: in vivo; method in brief: as §4
[29] = Tmax in fasted Beagle dog at 1.0 mg/kg, po; type: ADME, organism-based, Canis lupus familiaris; design: dose 1 mg/kg, route oral; settings: in vivo; method in brief: as §4
[30] = Oral bioavailability in fasted Beagle dog at 1.0 mg/kg; type: ADME, organism-based, Canis lupus familiaris; settings: in vivo; method in brief: as §4
[31] = Solubility at pH 2.4; type: physicochemical; settings: buffer
[32] = target: T1, Corticotropin-releasing factor receptor 1; assay: Antagonist activity at CRF1 receptor in rat cortical membrane assessed as oCRF-stimulated adenylate cyclase activity after 15 mins by liquid scintillation; type: functional, cell membranes; settings: read-out: Ki app
[33] = Cmax in fed Beagle dog at 1.0 mg/kg, po; type: ADME, organism-based, Canis lupus familiaris; design: dose 1 mg/kg, route oral; settings: in vivo; method in brief: as §5
[34] = Tmax in fed Beagle dog at 1.0 mg/kg, po; type: ADME, organism-based, Canis lupus familiaris; design: dose 1 mg/kg, route oral; settings: in vivo; method in brief: as §5
[35] = Oral bioavailability in fed Beagle dog at 1.0 mg/kg; type: ADME, organism-based, Canis lupus familiaris; settings: in vivo; method in brief: as §5

CC[C@@H](CO)Nc1cc(C)nc(Oc2c(C)cc(Cl)cc2C)c1C(=O)NC
IC50 [1]: 31 nM | inhibition in vivo at 3.2 mg/kg (Rattus norvegicus [2]): 86% | inhibition in vivo at 3.2 mg/kg (Rattus norvegicus [3]): 63% | fraction unbound [4]: 0.045

CCC(CC)Oc1cc(C)nc(Nc2c(C)cc(C)cc2C)c1C(=O)O
Activity [5]: inactive

CCC(CC)Nc1cc(C)nc(Oc2c(C)cc(Br)cc2C)c1C
IC50 [1]: 5.6 nM | inhibition in vivo at 3.2 mg/kg (Rattus norvegicus [2]): 86% | inhibition in vivo at 3.2 mg/kg (Rattus norvegicus [3]): 81%

CCC(CC)Nc1cc(C)nc(Oc2c(C)cc(Cl)cc2C)c1C
IC50 [1]: 7.2 nM | inhibition in vivo at 3.2 mg/kg (Rattus norvegicus [2]): 79% | inhibition in vivo at 3.2 mg/kg (Rattus norvegicus [3]): 72% | half-life [6]: 0.5 h

CCC(CC)Nc1cc(C)nc(Nc2c(C)cc(C)cc2C)c1C
IC50 [1]: 750 nM | pKa [7]: 9.3

CCC(CC)Oc1cc(C)nc(Oc2c(C)cc(C)cc2C)c1C
clearance [8]: 4.1 mL/min/kg | Vd [9]: 1.1 L/kg | Vd [10]: 3.1 L/kg | half-life [11]: 8.3 h | Cmax [12]: 187 ng/mL | Tmax [13]: 1.5 h | bioavailability [14]: 3.6% | Cmax [15]: 1740 ng/mL | IC50 [1]: 6.8 nM | inhibition in vivo at 3.2 mg/kg (Rattus norvegicus [2]): 75% | inhibition in vivo at 3.2 mg/kg (Rattus norvegicus [3]): 72% | Tmax [16]: 1.9 h | bioavailability [17]: 37%

CC[C@@H](CO)Nc1cc(C)nc(Oc2c(C)cc(Cl)cc2C)c1C(=O)OC
IC50 [1]: 6.4 nM | inhibition in vivo at 3.2 mg/kg (Rattus norvegicus [2]): 111% | inhibition in vivo at 3.2 mg/kg (Rattus norvegicus [3]): 86% | microsomal CLint [18]: 47 µL/min/mg

CCC(CC)Oc1cc(C)nc(Oc2c(C)cc(C)cc2C)c1C.CS(=O)(=O)O
pKa [7]: 3.6 | solubility [19]: 0.2 µg/mL | solubility [20]: 3 µg/mL

CCC(CC)Oc1cc(C)nc(Nc2c(C)cc(C)cc2C)c1C
IC50 [1]: 3.7 nM

CCC(CC)Nc1cc(C)nc(Oc2c(C)cc(C)cc2C)c1C
Ki [21]: 12 nM | Ki [22]: > 10000 nM | minimal effective dose (Rattus norvegicus [23]): 10 mg/kg | ED50 (Rattus norvegicus [24]): < 0.01 mg/kg | Activity (Rattus norvegicus [25]): Active | Activity (Rattus norvegicus [26]): 62% | Activity (Rattus norvegicus [27]): Active | clearance [8]: 17 mL/min/kg | Vd [9]: 5.3 L/kg | Vd [10]: 12 L/kg | half-life [11]: 8.8 h | Cmax [28]: 46.2 ng/mL | Tmax [29]: 1.8 h | bioavailability [30]: 22% | IC50 [1]: 5.1 nM | solubility [31]: 5400 µg/mL (≈ 16.5 mM) | pKa [7]: 6.9 | solubility [19]: 0.1 µg/mL (≈ 0.000306 mM) | inhibition in vivo at 3.2 mg/kg (Rattus norvegicus [2]): 81% | inhibition in vivo at 3.2 mg/kg (Rattus norvegicus [3]): 49% | half-life [6]: 0.633 h | Ki [32]: 12 nM | Cmax [33]: 131 ng/mL | Tmax [34]: 2 h | bioavailability [35]: 64%
